Results as given in ChEMBL document CHEMBL4004786, “Nanomolar Antimalarial Agents against Chloroquine-Resistant Plasmodium falciparum from Medicinal Plants and Their Structure-Activity Relationships” (J Nat Prod, 2017).

Tests used:
[1] = test system: Plasmodium falciparum; assay: Antimalarial activity against chloroquine-resistant Plasmodium falciparum Dd2 assessed as parasite growth inhibition after 72 hrs by SYBR Green 1 assay; type: functional; settings: Dd2, 72 h
Outline: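 Viability was read by SYBR Green I DNA quantitation and normalized to DMSO-treated untreated controls. IC50 came from nonlinear regression, averaging at least three independent experiments run in triplicate, with standard deviations.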

[2] = test system: WI-38; assay: Cytotoxicity against human WI38 cells after 24 hrs by resazurin assay; settings: WI-38, 24 h
[3] = Selectivity index, ratio of IC50 for human WI38 cells to IC50 for chloroquine-resistant Plasmodium falciparum Dd2; type: toxicity; settings: read-out: Ratio IC50

Compound | IC50 [1] | IC50 [2] | selectivity ratio [3]
CO[C@]12OC(=O)C(C)=C1C1=C3[C@](C)([C@@H]4C[C@@H]4[C@@]3(O)C[C@@H]3[C@]14OC(=O)C1=C4C[C@H]4[C@](O)(COC(=O)/C(C)=C/COC(=O)CCC(=O)OC1)[C@H]1C[C@H]1[C@]34C)[C@H]2O | > 25000 nM | – | –
C=C1[C@H]2C[C@H]2[C@@]2(C)[C@H]1[C@@H](OC(C)=O)C1=C(C)C(=O)O[C@@]13C1=C4[C@](C)([C@@H]5C[C@@H]5[C@@]4(O)C[C@H]32)[C@@H](O)C(=O)/C1=C(/C)C(=O)OC | > 25000 nM | – | –
COC(=O)/C(C)=C1\C(=O)[C@H](O)[C@]2(C)C3=C(C[C@@H]4[C@]5(OC(=O)C(CO)=C5C[C@H]5[C@H](COC(C)=O)[C@H]6C[C@H]6[C@]45C)[C@H]31)[C@H]1C[C@H]12 | 580 nM | – | –
COC(=O)CCC(=O)OCC1=C2C[C@H]3[C@](O)(COC(=O)/C=C(\C)C=O)[C@H]4C[C@H]4[C@]3(C)[C@@H]3CC4=C5[C@H](/C(=C(\C)C(=O)OC)C(=O)[C@H](O)[C@@]5(C)[C@@H]5C[C@H]45)[C@]23OC1=O | 5.2 nM | 8840 nM | 1700
COC(=O)CCC(=O)OCC1=C2C[C@H]3[C@](O)(COC(=O)/C=C(\C)CO)[C@H]4C[C@H]4[C@]3(C)[C@@H]3C=C4C5=C(C6=C(C)C(=O)O[C@]6(O)[C@H](O)[C@@]5(C)[C@@H]5C[C@H]45)[C@]23OC1=O | 198 nM | – | –
COC(=O)/C(C)=C1\C(=O)[C@H](O)[C@]2(C)C3=C(C[C@@H]4[C@]5(OC(=O)C(CO)=C5C[C@H]5[C@](O)(CO)[C@H]6C[C@H]6[C@]45C)[C@H]31)[C@H]1C[C@H]12 | 4600 nM | – | –
C=C1[C@H]2C[C@H]2[C@@]2(C)[C@H]1[C@@H](OC(C)=O)C1=C(C)C(=O)O[C@@]13C1=C4[C@@](C)(C(=O)[C@@]5(O)OC(=O)C(C)=C15)[C@@H]1C[C@@H]1[C@@]4(O)C[C@H]32 | > 25000 nM | – | –
C=C1[C@H]2C[C@H]2[C@@]2(C)[C@H]1[C@@H](OC(C)=O)C1=C(C)C(=O)O[C@@]13C1=C4[C@](O)(C[C@H]32)[C@H]2C[C@H]2[C@]4(C)CC(=O)/C1=C(/C)C(=O)OC | > 25000 nM | – | –
COC(=O)/C(C)=C1\C(=O)[C@H](O)[C@]2(C)C3=C(C[C@@H]4[C@]5(OC(=O)C(CO)=C5C[C@H]5[C@](O)(COC(=O)C=C(C)C)[C@H]6C[C@H]6[C@]45C)[C@H]31)[C@H]1C[C@H]12 | 211 nM | – | –
COC(=O)/C(C)=C1\C(=O)[C@H](O)[C@]2(C)C3=C1[C@]14OC(=O)C(C)=C1C[C@H]1[C@](O)(CO)[C@H]5C[C@H]5[C@]1(C)[C@@H]4C[C@]3(OO)[C@H]1C[C@H]12 | 5300 nM | – | –
C=C1C(=O)O[C@]23C4=C5C(=O)[C@H](O)[C@]6(C)C4=C(C[C@H]2[C@]2(C)C(C[C@]13[C@]5(C)C(=O)OC)[C@](O)(COC(=O)/C(C)=C/C)[C@H]1C[C@H]12)[C@H]1C[C@H]16 (some centres undefined) | 4700 nM | – | –
COC(=O)/C(C)=C1\C(=O)[C@H](O)[C@]2(C)C3=C1[C@]14OC(=O)C5=C1C[C@H]1[C@](O)(COC(=O)/C(C)=C/COC(=O)CCC(=O)OC5)[C@H]5C[C@H]5[C@]1(C)[C@@H]4C[C@]3(O)[C@H]1C[C@H]12 | > 25000 nM | – | –
COC(=O)CCC(=O)OCC1=C2C[C@H]3[C@](O)(COC(=O)/C=C(\C)CO)[C@H]4C[C@H]4[C@]3(C)[C@@H]3C[C@@]4(OO)C5=C(/C(=C(\C)C(=O)OC)C(=O)[C@H](O)[C@@]5(C)[C@@H]5C[C@@H]54)[C@]23OC1=O | 43 nM | > 100000 nM | –
COC(=O)/C(C)=C1\C(=O)[C@H](O)[C@]2(C)C3=C(C[C@@H]4[C@]5(OC(=O)C(CO)=C5C[C@H]5[C@H](CO)[C@H]6C[C@H]6[C@]45C)[C@H]31)[C@H]1C[C@H]12 | 11400 nM | – | –
COC(=O)CCC(=O)OCC1=C2C[C@H]3[C@](O)(COC(=O)/C=C(\C)CO)[C@H]4C[C@H]4[C@]3(C)[C@@H]3C[C@@]4(OO)C5=C(C6=C(C)C(=O)O[C@]6(O)[C@H](O)[C@@]5(C)[C@@H]5C[C@@H]54)[C@]23OC1=O | 94 nM | – | –
C[C@@]12C=C3OC(=O)C(CO)=C3C[C@H]1[C@@H](CO)[C@H]1C[C@H]12 | > 25000 nM | – | –
COC(=O)CCC(=O)OC/C(C)=C/C(=O)OC[C@]1(O)[C@H]2C[C@H]2[C@]2(C)[C@@H]3CC4=C5[C@H](/C(=C(\C)C(=O)OC)C(=O)[C@H](O)[C@@]5(C)[C@@H]5C[C@H]45)[C@@]34OC(=O)C(CO)=C4C[C@@H]12 | 19 nM | 3090 nM | 163
COC(=O)/C(C)=C1\C(=O)[C@H](O)[C@]2(C)C3=C(C[C@@H]4[C@]5(OC(=O)C(CO)=C5C[C@H]5[C@](O)(COC(=O)/C=C(\C)CO)[C@H]6C[C@H]6[C@]45C)[C@H]31)[C@H]1C[C@H]12 | 111 nM | – | –

Compound | IC50 [1] | IC50 [2] | selectivity ratio [3]
CC1=C2CC3=C(C)[C@H]4C[C@H]4[C@]3(C)C[C@@H]2OC1=O | > 25000 nM | – | –
C=C1[C@@H]2C[C@@H]2[C@]2(C)[C@@H]3CC4=C5[C@H](/C(=C(\C)C(=O)OC)C(=O)[C@H](O)[C@@]5(C)[C@@H]5C[C@H]45)[C@@]34OC(=O)C(C)=C4C[C@@H]12 | 1500 nM | – | –
CC1=C2C3=C4[C@](C)([C@@H]5C[C@@H]5[C@@]4(O)C[C@@H]4[C@]35OC(=O)C3=C5C[C@H]5[C@](O)(COC(=O)/C=C(\C)COC(=O)CCC(=O)OC3)[C@H]3C[C@H]3[C@]45C)[C@@H](O)[C@@]2(O)OC1=O | 7100 nM | – | –
COC(=O)/C(C)=C1\C(=O)[C@H](O)[C@]2(C)C3=C(C[C@@H]4[C@]5(OC(=O)C6=C5C[C@H]5[C@](O)(COC(=O)/C(C)=C/COC(=O)[C@@H](O)CC(=O)OC6)[C@H]6C[C@H]6[C@]45C)[C@H]31)[C@H]1C[C@H]12 | 13 nM | 1740 nM | 134
COC(=O)CCC(=O)OC/C(C)=C/C(=O)OC[C@]1(O)[C@H]2C[C@H]2[C@]2(C)[C@@H]3C[C@@]4(OO)C5=C(/C(=C(\C)C(=O)OC)C(=O)[C@H](O)[C@@]5(C)[C@@H]5C[C@@H]54)[C@@]34OC(=O)C(CO)=C4C[C@@H]12 | 30 nM | 530 nM | 18
CC1=C2[C@H]3[C@@H]4C(=C[C@@H]5[C@]36OC(=O)C(CO)=C6C[C@H]3[C@](O)(COC(=O)/C=C(\C)CO)[C@H]6C[C@H]6[C@]53C)[C@H]3C[C@H]3[C@]4(C)[C@@H](O)[C@@]2(O)OC1=O | 9900 nM | – | –
CC(=O)OC[C@H]1[C@H]2C[C@H]2[C@]2(C)C=C3OC(=O)C(CO)=C3C[C@@H]12 | > 25000 nM | – | –
COC(=O)/C(C)=C1\C(=O)[C@H](O)[C@]2(C)C3=C(C[C@@H]4[C@]5(OC(=O)C(COC(C)=O)=C5C[C@H]5[C@](O)(COC(=O)C=C(C)C)[C@H]6C[C@H]6[C@]45C)[C@H]31)[C@H]1C[C@H]12 | 860 nM | – | –
COC(=O)/C(C)=C1\C(=O)[C@H](O)[C@]2(C)C3=C(C[C@@H]4[C@]5(OC(=O)C(C)=C5C[C@H]5[C@H](COC(C)=O)[C@H]6C[C@H]6[C@]45C)[C@H]31)[C@H]1C[C@H]12 | 1800 nM | – | –
COC(=O)/C(C)=C1\C(=O)[C@H](O)[C@]2(C)C3=C1[C@]14OC(=O)C5=C1C[C@H]1[C@](O)(COC(=O)/C=C(\C)COC(=O)CCC(=O)OC5)[C@H]5C[C@H]5[C@]1(C)[C@@H]4C[C@]3(OO)[C@H]1C[C@H]12 | 474 nM | – | –
C[C@@H]1CC[C@H]2[C@@H](C)C(=O)O[C@@H]3O[C@@]4(C)CC[C@@H]1[C@]32OO4 [ARTEMISININ] | 4 nM | – | –
CC1=C2C3=C4[C@](C)([C@@H]5C[C@@H]5[C@@]4(O)C[C@@H]4[C@]35OC(=O)C3=C5C[C@H]5[C@](O)(COC(=O)/C(C)=C/COC(=O)CCC(=O)OC3)[C@H]3C[C@H]3[C@]45C)[C@@H](O)[C@@]2(O)OC1=O [CHLORAMULTILIDE C] | > 25000 nM | – | –
C/C=C(\C)C(=O)OC[C@]1(O)[C@H]2C[C@H]2[C@]2(C)[C@@H]3C[C@@]4(O)C5=C(C6=C(C)C(=O)O[C@]6(O)[C@H](O)[C@@]5(C)[C@@H]5C[C@@H]54)[C@@]34OC(=O)C(CO)=C4C[C@@H]12 [CHLORAMULTILIDE D] | > 25000 nM | – | –
C/C=C(\C)C(=O)OC[C@]1(O)[C@H]2C[C@H]2[C@]2(C)[C@@H]3CC4=C5[C@H](/C(=C(\C)C(=O)OC)C(=O)[C@H](O)[C@@]5(C)[C@@H]5C[C@H]45)[C@@]34OC(=O)C(C)=C4C[C@@H]12 [SARCANDROLIDE A] | 320 nM | – | –
COC(=O)/C(C)=C1\C(=O)[C@H](O)[C@]2(C)C3=C(C[C@@H]4[C@]5(OC(=O)C(CO)=C5C[C@H]5[C@](O)(COC(=O)/C(C)=C/CO)[C@H]6C[C@H]6[C@]45C)[C@H]31)[C@H]1C[C@H]12 [SARCANDROLIDE B] | 265 nM | – | –
C/C=C(\C)C(=O)OC[C@]1(O)[C@H]2C[C@H]2[C@]2(C)[C@@H]3C[C@@]4(O)C5=C(C6=C(C)C(=O)O[C@]6(O)[C@H](O)[C@@]5(C)[C@@H]5C[C@@H]54)[C@@]34OC(=O)C(COC(C)=O)=C4C[C@@H]12 [SARCANDROLIDE D] | > 25000 nM | – | –
C/C=C(\C)C(=O)OC[C@]1(O)[C@H]2C[C@H]2[C@]2(C)[C@@H]3C[C@@]4(O)C5=C(/C(=C(\C)C(=O)OC)C(=O)[C@H](O)[C@@]5(C)[C@@H]5C[C@@H]54)[C@@]34OC(=O)C(COC(C)=O)=C4C[C@@H]12 [SARCANDROLIDE E] | > 25000 nM | – | –
